Test results taken from ChEMBL document CHEMBL1139853, “Anxiolytic effects of erythrinian alkaloids from Erythrina mulungu” (2007).
Activity calls are given as the source filed them. The calls are words filed in the database; no cut-off is given here.

What was measured:
[1] = test system: Mus musculus; assay: Locomotor activity in Swiss mouse measured as number of crossings in the arena test at 3 mg/kg, po; assay type: functional
How it was run: (§1)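 Male Swiss mice (25-35 g, naive) given the test agent orally at 3-10 mg/kg as a saline suspension, 30 min before testing. Saline po served as vehicle; diazepam 2 mg/kg ip (saline + 2% Tween 80) was the reference. Arena locomotor test scoring crossings and rearings; mean ± SEM reported.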

[2] = test system: Mus musculus; assay: Locomotor activity in Swiss mouse measured as number of rearings in the arena test at 3 mg/kg, po; assay type: functional; how it was run: as §1
[3] = test system: Mus musculus; assay: Locomotor activity in Swiss mouse measured as number of crossings in the arena test at 10 mg/kg, po; assay type: functional; how it was run: as §1
[4] = test system: Mus musculus; assay: Locomotor activity in Swiss mouse measured as number of rearings in the arena test at 10 mg/kg, po; assay type: functional; how it was run: as §1
[5] = test system: Mus musculus; assay: Antianxiolytic activity in Swiss mouse assessed as impairment of inhibitory avoidance task by elevated T-maze test at 3 mg/kg, po; assay type: functional, organism-based; design: dose 3 mg/kg
How it was run: (§2)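 Naive male Swiss mice (25-35 g) received alkaloid suspended in saline (NaCl 0.9%) orally (3-10 mg/kg range) 30 min before testing, with saline vehicle controls. Inhibitory avoidance latency to leave the enclosed arm was measured in an elevated T-maze (38.5 cm high; three 30 cm × 5 cm arms). Analysis was one-way ANOVA followed by Duncan's test.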

[6] = test system: Mus musculus; assay: Antianxiolytic activity in Swiss mouse assessed as impairment of inhibitory avoidance task by elevated T-maze test at 10 mg/kg, po; assay type: functional, organism-based; design: dose 10 mg/kg; how it was run: as §2
[7] = test system: Mus musculus; assay: Antianxiolytic activity in Swiss mouse assessed as effect on latency to leave the open arm by elevated T maze test at 2 mg/kg, ip; assay type: functional, organism-based; design: dose 2 mg/kg
How it was run: (§3)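 Male Swiss mice (25-35 g, naive), group-housed on a 12 h light cycle. Diazepam was suspended in saline + 2% Tween 80 and given ip 30 min before the session. Elevated T-maze raised 38.5 cm above the floor, with three 30 cm × 5 cm arms; arm-exit latencies were recorded. Analysis was one-way ANOVA with Duncan's post hoc test.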

[8] = test system: Mus musculus; assay: Antianxiolytic activity in Swiss mouse assessed as reduction of latency to leave the enclosed arm by elevated T maze test at 2 mg/kg, ip; assay type: functional, organism-based; design: dose 2 mg/kg; how it was run: as §3
[9] = test system: Mus musculus; assay: Antianxiolytic activity in Swiss mouse assessed as reduction of latency to leave the enclosed arm by elevated T maze test at 10 mg/kg, po; assay type: functional, organism-based; design: dose 10 mg/kg
How it was run: (§4)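 Male Swiss mice, 25-35 g, experimentally naive, group-housed 10 per cage on a 12 h light cycle at 23 ± 1 °C/55 ± 5% humidity. Test agent suspended in saline (NaCl 0.9%) and given orally (3-10 mg/kg) 30 min before the session; vehicle saline po; diazepam reference 2 mg/kg ip in saline + 2% Tween 80. Elevated T-maze 38.5 cm above the floor, three 30 cm × 5 cm arms. One-way ANOVA followed by Duncan's test.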

[10] = test system: Mus musculus; assay: Antianxiolytic activity in Swiss mouse assessed as reduction of latency to leave the enclosed arm by elevated T maze test at 3 mg/kg, po; assay type: functional, organism-based; design: dose 3 mg/kg; how it was run: as §4
[11] = test system: Mus musculus; assay: Antianxiolytic activity in Swiss mouse assessed as effect on latency to leave the open arm by elevated T maze test at 10 mg/kg; assay type: functional, organism-based; design: dose 10 mg/kg; how it was run: as §4

SMILES | Activity [1] | Activity [2] | Activity [3] | Activity [4] | Activity [5] | Activity [6] | Activity [7] | Activity [8] | Activity [9] | Activity [10] | Activity [11]
COc1cc2c(cc1OC)[C@]13C[C@@H](OC)C=CC1=CCN3C[C@H]2O | 135.3 | 29.6 | 159 | 29.63 | Active | Active | – | – | – | – | –
CN1C(=O)CN=C(c2ccccc2)c2cc(Cl)ccc21 | – | – | – | – | Active | Active | inactive | Active | Active | – | –
COc1cc2c(cc1OC)[C@]13C[C@@H](O)C=CC1=CCN3CC2 | 157.33 | 37.07 | 157.93 | 31.71 | – | – | – | – | Active | Active | –
COc1cc2c(cc1OC)[C@]13C[C@@H](O)C=CC1=CCN3C[C@H]2O | 158.5 | 27.7 | 126.56 | 22.44 | – | – | – | – | Active | – | inactive
